# SENP8 block-1 – blocks human SENP8 cleavage of Nedd8 substrate; Q96LD8; 360,000 tested, 0.64% active; recombinant SENP8, Nedd8 substrate fluorescence; inhibition, % at 20 µM; in the data active = inhibition mostly above about 40%, no sharp cut-off; inactive = mostly below about 27%
# SENP6 block – inhibitors of human SENP6 protease; Q9GZR1; Recombinant SENP6 catalytic domain, aminoluciferin luminescence; inhibition, % at 10 µM; 330,000 tested, 1.8% active;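 active = inhibition above about 50% at the single tested dose, limit read from the data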;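 also: plate controls were DMSO wells with enzyme for no effect and DMSO wells lacking enzyme for full effect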
# SENP8 block-2 – SENP8 protease inhibition | purified SENP8, Z-RLRGG-aminoluciferin cleavage, luminescence | inhibition, % at 10 µM | 330,000 tested, 1.2% active | AID 2540; in the data active = inhibition above about 50%
# SENP7 block – inhibitors of human SENP7 protease. AID 434973. 330,000 tested, 1.5% active. inhibition, % at 5 µM. recombinant SENP7, Z-RLRGG-aminoluciferin luminescence, 40 min;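 active = inhibition above about 50% at the single test dose, limit read from the data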;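 also: plate controls were DMSO with enzyme for no effect and no enzyme buffer wells for full effect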
# Target sequence (Q9BQF6 706-1050 limits assumed): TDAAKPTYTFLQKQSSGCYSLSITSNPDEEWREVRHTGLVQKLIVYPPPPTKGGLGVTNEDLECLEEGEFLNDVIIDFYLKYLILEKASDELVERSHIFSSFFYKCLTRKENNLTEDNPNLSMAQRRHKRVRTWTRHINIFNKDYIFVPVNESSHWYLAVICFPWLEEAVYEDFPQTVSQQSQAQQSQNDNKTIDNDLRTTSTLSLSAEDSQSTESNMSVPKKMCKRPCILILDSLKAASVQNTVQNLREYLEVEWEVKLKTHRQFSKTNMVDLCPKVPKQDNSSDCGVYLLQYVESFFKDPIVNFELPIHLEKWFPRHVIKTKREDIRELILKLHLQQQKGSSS
# SENP1 inh – blocks the human SENP1 SUMO protease catalytic domain | recombinant SENP1 catalytic domain, CyPet-SUMO1-YPet FRET cleavage | inhibition, % at 10 µM | Q9P0U3 | 360,000 tested, 0.21% active | AID 624204;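 active = inhibition at least 30% at 10 µM, raw YFP signal under a set limit, fluorescence ratio 0.5 to 1.5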;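 also: 0% = enzyme with DMSO and 100% = no enzyme wells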
# Target sequence (Q9P0U3 419-644 limits assumed): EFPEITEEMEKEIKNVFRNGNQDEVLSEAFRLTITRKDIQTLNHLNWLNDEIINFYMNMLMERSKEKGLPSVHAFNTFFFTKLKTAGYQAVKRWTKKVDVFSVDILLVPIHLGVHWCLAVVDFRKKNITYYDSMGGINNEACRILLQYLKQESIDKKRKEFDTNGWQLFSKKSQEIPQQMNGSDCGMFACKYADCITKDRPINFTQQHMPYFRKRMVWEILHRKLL
#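 Test system: recombinant human SENP1 catalytic domain, His6-tagged / Medium: pH 8 Tris buffer with EDTA, NaCl, BME, BSA, NP40, catalase / Also added: SUMO1 FRET substrate flanked by Cypet and Ypet, 25 nM / Times: 50 min reaction at room temperature / Signal: FRET, CFP and YFP emission / Control set: no-enzyme low control and enzyme-plus-DMSO high control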
# An asterisk follows results filed as active; nt = not tested or not shown. This is a sample that favours compounds with a hit; in the whole collection about 2.5% have one here.
SMILES,SENP8 block-1,SENP6 block,SENP8 block-2,SENP7 block,SENP1 inh
O=C1/C(=C/c2cccs2)SC(=S)N1c1cccc(O)c1,48*,-22,-6,-14,2
CCO/C=C1/C(=O)N(c2ccccc2OC)C(=O)c2ccccc21,-414,35,16,31,-64
O=C(O)c1cccnc1C(=O)O,41*,2,2,1,5
O=C(c1cc(O)c(O)c([N+](=O)[O-])c1)c1ccccc1F,39*,-4,9,-5,1
O=S(=O)(NC1CCCCC1)c1ccc(Cl)nc1,10,1,-5,-4,1
Cc1ccc2c(c1)COc1c3ccc(C(=O)N[C@@H](CO)C(C)C)cc3nn1-2,-239,-11,-8,2,-1
O=[N+]([O-])c1cccc(-c2ccc(C(=S)N3CCN(c4ccccc4)CC3)o2)c1,32*,-5,-4,-5,-8
CSc1cccc(NC(=O)c2ccccn2)c1,nt,55*,41,52*,nt
Cc1noc(C)c1C(=O)N1CCC1(C)C(=O)NS(=O)(=O)c1cccc(F)c1 (stereo unspecified),14,nt,nt,nt,1
Cc1cc(O)c2c(c1O)C(=O)[C@]13C(=C2O)C(=O)[C@@H]2[C@@H](O)[C@H]1[C@@H]1[C@H](O)[C@H]3C(=O)C3=C(O)c4c(O)cc(C)c(O)c4C(=O)[C@]312,20*,40,35,9,-85
CCc1cccc(NC(=O)CCCCCC2NC(=O)NC2C)c1 (stereo unspecified),18,-6,-2,-11,3
COc1cccc(CNC(=O)c2ccc(COc3ccccc3)cc2)c1,11,-7,-7,-12,0
O=C1C(N2CCOCC2)=C(n2nnc3ccccc32)C(=O)c2ccccc21,76*,76*,74*,35,0
CCOC(=O)C1CSC(CC(=O)Nc2ccc(OC(F)(F)F)cc2)C(=O)N1 (stereo unspecified),4,9,6,2,2
Cc1cc(/C=N/NC(=O)c2cccc([N+](=O)[O-])c2)c(C)n1-c1ccccc1,13,-6,-6,-19,1
CC1=NN(c2ccc(C(=O)O)cc2)C(=O)/C1=C\c1ccc(OC(=O)c2cccs2)cc1,61*,8,-4,36,3
Cc1csc(N/N=C/c2ccccn2)n1,-5,87*,85*,83*,1
C=C(c1cn(C(C)=O)c2ccccc12)c1cn(C(C)=O)c2ccccc12,-6,nt,nt,nt,-3
O=C(O)c1ccc(N/N=C/C=C/c2ccccc2)cc1,-216,98*,95*,92*,-32
CCS(=O)(=O)c1ccc2oc(Nc3ccccc3Br)nc2c1,1,92*,87*,95*,1
COc1cc(/C=C(\CC(=O)O)c2nc3ccccc3s2)cc(OC)c1O,-463,2,0,11,57*
NS(=O)(=O)c1cccc(NS(=O)(=O)c2ccc(/C=C/C(=O)O)cc2)c1,2,-12,-9,-1,2
CCc1ccc(S(=O)(=O)/N=C2\C=C(NS(=O)(=O)c3ccccc3)C(=O)c3ccccc32)cc1,70*,5,3,16,1
Cc1ccc(O)c(N=CC2=C(O)c3ccccc3C2=O)c1,84*,46,22,29,42*
Cc1ccc(NC(=O)Nc2c(Cl)cccc2Cl)cn1,19,-40,-11,-1,2
SMILES,SENP8 block-1,SENP6 block,SENP8 block-2,SENP7 block,SENP1 inh
O=C(Nc1ccccc1)Nc1cccc2ccccc12,-57,23,5,24,4
COc1n[nH]c(C(=O)Nc2nc3ccccc3s2)c1[N+](=O)[O-],16,96*,91*,92*,0
O=C(COC(=O)C1CC1)Nc1ccc(N=Nc2ccccc2)cc1,43*,-13,-28,-2,1
CC(=O)c1cccc(NC(=O)COc2ccccc2)c1,4,-30,-4,-8,-2
NC(=O)Cn1ccc(O)c(Cc2ccc(Cl)cc2Cl)c1=O,9,2,-3,-3,-1
CCC(C)[C@@H]1NC(=O)N(CCCN2CCCC2=O)C1=O (stereo partly specified),20,-41,-5,4,2
CC1=NN(c2ccccc2)C(=O)C1=Cc1ccccc1,50*,nt,nt,nt,2
Cc1cc2nc(-c3cccnc3SCC(=O)NC3CC3)[nH]c2cc1C,nt,88*,81*,90*,nt
Cc1ccccc1CNS(=O)(=O)c1c(C)[nH]c(C)c1C(=O)N1CCCCC1,8,1,8,2,1
CCCCN(C)CCNC(=O)C1CCN(S(=O)(=O)c2cccc3nsnc23)CC1,22,-13,6,5,-2
Cc1ccc(/C=C2\SC(=S)N(CCCC(=O)Nc3cccc(C(=O)O)c3)C2=O)cc1,34,91*,87*,61*,3
O=[N+]([O-])c1ccccc1-c1ccc(C(=S)N2CCCCC2)o1,4,52*,38,11,-26
Cc1cccc(NC(=O)Nc2cccc(F)c2)n1,16,3,-4,12,-2
COc1ccc(C(C#N)N2N=C(c3ccccc3)CC2c2ccccc2)cc1OC (stereo unspecified),-8,28,-10,73*,-40
Nc1ccccc1Nc1ccccc1,-13,12,3,3,49*
CCOC(=O)c1cccc(NC(=O)Cn2c(CC(=O)N3CCCC3)nc3ccccc32)c1,nt,76*,1,3,nt
CC(=O)N1CC2(c3ccccc3)CN(C(C)=O)CC(c3ccccc3)(C1)C2=O,16,70*,1,0,1
CC(Nc1ccc(Cl)cc1)c1cc(Cl)ccc1O (stereo unspecified),26,-10,-5,-8,1
Cc1c(N2C(=O)c3ccccc3C2(O)c2ccccc2)c(=O)n(-c2ccccc2)n1C (stereo unspecified),5,95*,-2,-1,3
Cc1cc(-c2cc(C)c(N)cc2C)c(C)cc1N,8,nt,nt,nt,4
Cc1ccc(-n2c(N)c(C(=O)Nc3ccccc3F)sc2=S)cc1C,28,6,-3,7,-1
O=C(Nc1oc2ccccc2c(=O)c1-c1ccc(Cl)cc1)c1ccco1,-68,3,-9,-11,-4
CCOC(=O)[C@@H]1[C@H]2COc3ccccc3[C@H]2N2C(=O)N(c3ccc(C(F)(F)F)cc3)C(=O)[C@]12C,11,-11,-16,-13,1
Clc1ccc(-c2cccs2)nn1,6,-2,3,-1,2
O=[N+]([O-])c1cc2oc3c(c2c(C=NCc2ccccc2)c1O)CCCC3,31,2,8,4,46*
SMILES,SENP8 block-1,SENP6 block,SENP8 block-2,SENP7 block,SENP1 inh
CCOc1cc(N2CCOCC2)c(OCC)cc1NC(=O)c1cnccn1,32*,-6,-9,7,2
Cc1nc(-c2ccccc2)sc1-c1ccn[nH]1,-391,61*,47,56*,-1
CC(C)(C)C(=O)N1CCN(c2ccc3c(c2)C2CC3CCN2C(=O)OCc2ccccc2)CC1 (stereo unspecified),12,nt,nt,nt,0
COc1ccc(N=Nc2ccc(N)nc2N)cc1,4,78*,73*,78*,-15
O=[N+]([O-])c1cc(Cl)ccc1N1CCCC1,14,-1,-1,5,0
O=S(=O)(Nc1ncccn1)c1ccc(NC(=S)N2CCN(Cc3ccc(F)cc3Cl)CC2)cc1,6,-4,-7,-8,2
COc1ccc(C(C)=O)cc1Cn1c(C)c(C(=O)NCc2ccc(C(F)(F)F)cc2)sc1=O,3,nt,nt,nt,3

# Compound activity: PubChem, Sanford-Burnham Center for Chemical Genomics
